Data published in ChEMBL document CHEMBL1140952 (J Med Chem, 2009).
pIC50: −log10 of the molar value. In brackets after ≈: the same amount, converted by molar mass.

Columns and labels:
[1] = Antiproliferative activity against Met-dependent human GTL16 cells after 72 hrs by MTS assay; format: functional, cell-based; conditions: GTL 16, 72 h
[2] = target: T1, Hepatocyte growth factor receptor (Homo sapiens, UniProt P08581); assay: Inhibition of MET
[3] = target: Tyrosine-protein kinase Mer (Homo sapiens, UniProt Q12866); assay: Inhibition of Mer
[4] = Antitumor activity in human GTL16 cells xenografted athymic mouse at 50 mg/kg, po administered once daily for 14 days; format: functional; conditions: GTL 16, 336 h, read-out: TGI
[5] = Oral bioavailability in Beagle dog at 5 mg/kg; format: ADME, organism-based, Canis lupus familiaris; conditions: in vivo
Method in brief: (§1)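 In-life PK: single iv and oral doses given in 70% PEG400-30% water, orally as a solution formulation. Mouse values are averages of six animals and rat values of three. Dog values are averages of two or three animals per route. Plasma Cmax, Tmax, AUC0-24h, iv t1/2, Cl, Vss and oral bioavailability were derived.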

[6] = Tmax in Sprague-Dawley rat at 10 mg/kg, po; format: ADME, organism-based; set-up: dose 10 mg/kg, route oral; conditions: in vivo; method in brief: as §1
[7] = target: Mitogen-activated protein kinase 14 (Homo sapiens, UniProt Q16539); assay: Inhibition of p38alpha
[8] = Volume of distribution at steady state in BALB/c mouse at 5 mg/kg, iv; format: ADME, organism-based; set-up: dose 5 mg/kg, route intravenous; conditions: in vivo, read-out: Vdss; method in brief: as §1
[9] = target: Macrophage-stimulating protein receptor (Homo sapiens, UniProt Q04912); assay: Inhibition of Ron
[10] = Antitumor activity in human GTL16 cells xenografted athymic mouse at 6.25 mg/kg, po administered once daily for 14 days; format: functional; conditions: GTL 16, 336 h, read-out: TGI
[11] = target: T1, Hepatocyte growth factor receptor; assay: Inhibition of Met phosphorylation in human GTL16 cells after 30 mins; format: cell-based
Method in brief: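 Human GTL-16 gastric carcinoma cells were incubated with compound for 30 min, then lysed. Phospho-Met protein levels in the lysates were assessed across a range of concentrations.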

[12] = Oral bioavailability in Sprague-Dawley rat at 10 mg/kg; format: ADME, organism-based; conditions: in vivo; method in brief: as §1
[13] = Volume of distribution at steady state in Beagle dog at 1 mg/kg, iv; format: ADME, organism-based, Canis lupus familiaris; set-up: dose 1 mg/kg, route intravenous; conditions: in vivo, read-out: Vdss; method in brief: as §1
Mus musculus [14] = assay: Toxicity in human GTL16 cells xenografted athymic mouse assessed as weight loss/morbidity at 25 mg/kg, po; format: organism-based; set-up: dose 25 mg/kg, route oral; conditions: in vivo
Method in brief: (§2)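 GTL-16 human gastric carcinoma cells were implanted subcutaneously in athymic mice and tumors staged to about 125 mm³. The compound was then given orally once daily for 14 consecutive days. Drug exposure (Cmax, AUC0-24h) was measured at the dose levels. Toxicity was judged by weight loss or morbidity.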

[15] = target: Serine/threonine-protein kinase pim-1 (Homo sapiens, UniProt P11309); assay: Inhibition of pim1
[16] = Protein binding in Sprague-Dawley rat; format: ADME, organism-based; conditions: in vivo, read-out: PB
[17] = Antiproliferative activity against Met-driven human U87 cells after 72 hrs by MTS assay; format: functional, cell-based, U-87MG ATCC; conditions: U-87 MG
[18] = Clearance in Sprague-Dawley rat at 5 mg/kg, iv; format: ADME, organism-based; set-up: dose 5 mg/kg, route intravenous; conditions: in vivo; method in brief: as §1
[19] = target: Tyrosine-protein kinase Blk (Homo sapiens, UniProt P51451); assay: Inhibition of Blk by Ambit binding assay
[20] = Volume of distribution at steady state in Sprague-Dawley rat at 5 mg/kg, iv; format: ADME, organism-based; set-up: dose 5 mg/kg, route intravenous; conditions: in vivo, read-out: Vdss; method in brief: as §1
[21] = target: Tyrosine-protein kinase receptor TYRO3 (Homo sapiens, UniProt Q06418); assay: Inhibition of Tyro3
[22] = Clearance in Beagle dog at 1 mg/kg, iv; format: ADME, organism-based, Canis lupus familiaris; set-up: dose 1 mg/kg, route intravenous; conditions: in vivo; method in brief: as §1
[23] = target: Platelet-derived growth factor receptor beta (Homo sapiens, UniProt P09619); assay: Inhibition of PDGFRbeta by cellular proliferation assay
Mus musculus [24] = assay: Toxicity in human GTL16 cells xenografted athymic mouse assessed as weight loss/morbidity at 6.25 mg/kg, po; format: organism-based; set-up: dose 6.25 mg/kg, route oral; conditions: in vivo; method in brief: as §2
[25] = Inhibition of CDK2E
[26] = Cmax in human GTL16 cells xenografted athymic mouse at 6.25 mg/kg, po; format: ADME, organism-based; set-up: dose 6.25 mg/kg, route oral; conditions: in vivo; method in brief: as §2
[27] = target: Proto-oncogene tyrosine-protein kinase Src (Homo sapiens, UniProt P12931); assay: Inhibition of Src by Ambit binding assay
[28] = target: Inhibitor of NF-kappa-B kinase alpha/beta (Homo sapiens, UniProt O14920+O15111); assay: Inhibition of IKK1/2
[29] = Inhibition of PKA
NCI-N87 = assay: Antiproliferative activity against Met-independent human NCI-N87 cells after 72 hrs by MTS assay; format: functional, cell-based; conditions: NCI-N87, 72 h
Aurora kinase B = Aurora kinase B (Homo sapiens, UniProt Q96GD4); assay: Inhibition of Aurora B
[30] = Tmax in BALB/c mouse at 10 mg/kg, po; format: ADME, organism-based; set-up: dose 10 mg/kg, route oral; conditions: in vivo; method in brief: as §1
[31] = target: Vascular endothelial growth factor receptor 2 (Homo sapiens, UniProt P35968); assay: Inhibition of VEGFR2
[32] = AUC (0 to 24 hrs) in human GTL16 cells xenografted athymic mouse at 50 mg/kg, po; format: ADME, organism-based; set-up: time < 24 hr, dose 50 mg/kg, route oral; conditions: in vivo; method in brief: as §2
[33] = Oral bioavailability in BALB/c mouse at 10 mg/kg; format: ADME, organism-based; conditions: in vivo; method in brief: as §1
[34] = target: Serine/threonine-protein kinase PLK1 (Homo sapiens, UniProt P53350); assay: Inhibition of plk1/3
[35] = Aqueous solubility at pH 1.0; format: physicochemical
[36] = Tmax in Beagle dog at 5 mg/kg, po; format: ADME, organism-based, Canis lupus familiaris; set-up: dose 5 mg/kg, route oral; conditions: in vivo; method in brief: as §1
[37] = Clearance in BALB/c mouse at 5 mg/kg, iv; format: ADME, organism-based; set-up: dose 5 mg/kg, route intravenous; conditions: in vivo; method in brief: as §1
Mus musculus [38] = assay: Toxicity in human GTL16 cells xenografted athymic mouse assessed as weight loss/morbidity at 50 mg/kg, po; format: organism-based; set-up: dose 50 mg/kg, route oral; conditions: in vivo; method in brief: as §2
[39] = Cmax in human GTL16 cells xenografted athymic mouse at 50 mg/kg, po; format: ADME, organism-based; set-up: dose 50 mg/kg, route oral; conditions: in vivo; method in brief: as §2
[40] = Protein binding in BALB/c mouse; format: ADME, organism-based; conditions: in vivo, read-out: PB
[41] = Protein binding in Beagle dog; format: ADME, organism-based, Canis lupus familiaris; conditions: in vivo, read-out: PB
[42] = Antitumor activity in human GTL16 cells xenografted athymic mouse at 25 mg/kg, po administered once daily for 14 days; format: functional; conditions: GTL 16, 336 h, read-out: TGI
[43] = target: BDNF/NT-3 growth factors receptor (Homo sapiens, UniProt Q16620); assay: Inhibition of TrkB
[44] = Half life in BALB/c mouse at 5 mg/kg, iv; format: ADME, organism-based; set-up: dose 5 mg/kg, route intravenous; conditions: in vivo; method in brief: as §1
[45] = target: High affinity nerve growth factor receptor (Homo sapiens, UniProt P04629); assay: Inhibition of TrkA
Rattus norvegicus = assay: Cmax in Sprague-Dawley rat at 10 mg/kg, po; format: ADME, organism-based; set-up: dose 10 mg/kg, route oral; conditions: in vivo; method in brief: as §1
Mus musculus [46] = assay: Cmax in BALB/c mouse at 10 mg/kg, po; format: ADME, organism-based; set-up: dose 10 mg/kg, route oral; conditions: in vivo; method in brief: as §1
[47] = target: MAP kinase-activated protein kinase 2 (Homo sapiens, UniProt P49137); assay: Inhibition of MK2
[48] = Half life in Beagle dog at 1 mg/kg, iv; format: ADME, organism-based, Canis lupus familiaris; set-up: dose 1 mg/kg, route intravenous; conditions: in vivo; method in brief: as §1
[49] = Half life in Sprague-Dawley rat at 5 mg/kg, iv; format: ADME, organism-based; set-up: dose 5 mg/kg, route intravenous; conditions: in vivo; method in brief: as §1
NCI-H1993 = assay: Antiproliferative activity against Met-dependent human NCI-H1993 cells after 72 hrs by MTS assay; format: functional, cell-based; conditions: NCI-H1993, 72 h
Ephrin type-A receptor 3 = Ephrin type-A receptor 3 (Homo sapiens, UniProt P29320); assay: Inhibition of Epha3 by Ambit binding assay
Canis familiaris = assay: Cmax in Beagle dog at 5 mg/kg, po; format: ADME, organism-based, Canis lupus familiaris; set-up: dose 5 mg/kg, route oral; conditions: in vivo; method in brief: as §1
[50] = AUC (0 to 24 hrs) in human GTL16 cells xenografted athymic mouse at 6.25 mg/kg, po; format: ADME, organism-based; set-up: time < 24 hr, dose 6.25 mg/kg, route oral; conditions: in vivo; method in brief: as §2
Cytochrome P450 2C19 = Cytochrome P450 2C19 (Homo sapiens, UniProt P33261); assay: Inhibition of CYP2C19; format: ADME
[51] = Metabolic stability in mouse liver microsomes assessed per mg of protein; format: ADME, Microsome
Cytochrome P450 2C9 = Cytochrome P450 2C9 (Homo sapiens, UniProt P11712); assay: Inhibition of CYP2C9; format: ADME
Cytochrome P450 1A2 = Cytochrome P450 1A2 (Homo sapiens, UniProt P05177); assay: Inhibition of CYP1A2; format: ADME
Cytochrome P450 3A4 = Cytochrome P450 3A4 (Homo sapiens, UniProt P08684); assay: Inhibition of CYP3A4; format: ADME
Cytochrome P450 2D6 = Cytochrome P450 2D6 (Homo sapiens, UniProt P10635); assay: Inhibition of CYP2D6; format: ADME
Cytochrome P450 2D6, sequence (P10635 whole entry): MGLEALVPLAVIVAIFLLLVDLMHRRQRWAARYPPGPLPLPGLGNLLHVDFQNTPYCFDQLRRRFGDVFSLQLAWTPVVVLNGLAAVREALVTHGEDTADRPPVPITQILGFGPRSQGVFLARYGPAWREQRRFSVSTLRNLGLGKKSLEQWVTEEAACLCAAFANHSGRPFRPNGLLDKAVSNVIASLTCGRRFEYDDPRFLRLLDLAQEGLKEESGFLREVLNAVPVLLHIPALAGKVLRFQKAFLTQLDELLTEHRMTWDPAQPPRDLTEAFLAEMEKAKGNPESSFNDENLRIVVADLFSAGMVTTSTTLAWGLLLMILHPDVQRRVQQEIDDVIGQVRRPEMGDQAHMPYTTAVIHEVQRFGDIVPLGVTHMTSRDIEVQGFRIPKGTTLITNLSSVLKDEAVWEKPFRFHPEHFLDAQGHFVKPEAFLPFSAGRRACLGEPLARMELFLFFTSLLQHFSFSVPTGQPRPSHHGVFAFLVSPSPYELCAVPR

T1 sequence (P08581 whole entry): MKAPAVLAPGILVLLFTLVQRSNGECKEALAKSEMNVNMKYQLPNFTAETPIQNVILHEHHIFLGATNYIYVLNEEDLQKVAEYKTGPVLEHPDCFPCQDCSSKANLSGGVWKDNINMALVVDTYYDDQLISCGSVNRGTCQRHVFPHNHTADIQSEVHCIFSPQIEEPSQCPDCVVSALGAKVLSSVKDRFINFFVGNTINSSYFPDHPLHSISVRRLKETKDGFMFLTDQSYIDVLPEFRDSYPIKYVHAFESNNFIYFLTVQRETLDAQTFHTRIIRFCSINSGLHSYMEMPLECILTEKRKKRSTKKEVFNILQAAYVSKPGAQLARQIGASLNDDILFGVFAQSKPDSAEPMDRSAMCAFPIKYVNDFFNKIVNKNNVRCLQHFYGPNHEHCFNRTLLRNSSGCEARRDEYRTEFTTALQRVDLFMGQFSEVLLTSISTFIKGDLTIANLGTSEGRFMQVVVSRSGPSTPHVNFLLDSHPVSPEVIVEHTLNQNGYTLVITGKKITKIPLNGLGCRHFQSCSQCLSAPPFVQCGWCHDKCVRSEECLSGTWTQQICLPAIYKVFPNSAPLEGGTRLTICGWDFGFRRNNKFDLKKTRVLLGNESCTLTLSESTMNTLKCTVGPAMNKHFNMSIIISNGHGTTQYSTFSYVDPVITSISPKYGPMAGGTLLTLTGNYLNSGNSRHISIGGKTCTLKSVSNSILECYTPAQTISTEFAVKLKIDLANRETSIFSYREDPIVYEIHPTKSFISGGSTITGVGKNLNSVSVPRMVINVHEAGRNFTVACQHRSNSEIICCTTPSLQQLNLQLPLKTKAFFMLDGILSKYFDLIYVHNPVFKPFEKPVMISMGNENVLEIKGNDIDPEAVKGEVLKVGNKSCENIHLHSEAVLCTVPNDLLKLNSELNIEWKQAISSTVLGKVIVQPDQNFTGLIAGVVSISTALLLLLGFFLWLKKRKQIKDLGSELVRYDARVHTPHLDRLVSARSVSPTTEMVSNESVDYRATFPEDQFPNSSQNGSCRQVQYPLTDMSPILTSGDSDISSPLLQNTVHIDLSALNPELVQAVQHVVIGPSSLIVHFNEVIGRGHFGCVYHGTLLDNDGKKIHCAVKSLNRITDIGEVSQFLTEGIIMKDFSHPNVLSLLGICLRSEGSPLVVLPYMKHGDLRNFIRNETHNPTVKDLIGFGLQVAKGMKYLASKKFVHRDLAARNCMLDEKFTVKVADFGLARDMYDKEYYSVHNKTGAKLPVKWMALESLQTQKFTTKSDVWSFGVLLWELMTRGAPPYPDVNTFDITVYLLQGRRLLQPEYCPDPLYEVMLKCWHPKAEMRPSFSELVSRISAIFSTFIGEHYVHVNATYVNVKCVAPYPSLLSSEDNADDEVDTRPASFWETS
Inhibitor of NF-kappa-B kinase alpha/beta, sequence (O14920 whole entry): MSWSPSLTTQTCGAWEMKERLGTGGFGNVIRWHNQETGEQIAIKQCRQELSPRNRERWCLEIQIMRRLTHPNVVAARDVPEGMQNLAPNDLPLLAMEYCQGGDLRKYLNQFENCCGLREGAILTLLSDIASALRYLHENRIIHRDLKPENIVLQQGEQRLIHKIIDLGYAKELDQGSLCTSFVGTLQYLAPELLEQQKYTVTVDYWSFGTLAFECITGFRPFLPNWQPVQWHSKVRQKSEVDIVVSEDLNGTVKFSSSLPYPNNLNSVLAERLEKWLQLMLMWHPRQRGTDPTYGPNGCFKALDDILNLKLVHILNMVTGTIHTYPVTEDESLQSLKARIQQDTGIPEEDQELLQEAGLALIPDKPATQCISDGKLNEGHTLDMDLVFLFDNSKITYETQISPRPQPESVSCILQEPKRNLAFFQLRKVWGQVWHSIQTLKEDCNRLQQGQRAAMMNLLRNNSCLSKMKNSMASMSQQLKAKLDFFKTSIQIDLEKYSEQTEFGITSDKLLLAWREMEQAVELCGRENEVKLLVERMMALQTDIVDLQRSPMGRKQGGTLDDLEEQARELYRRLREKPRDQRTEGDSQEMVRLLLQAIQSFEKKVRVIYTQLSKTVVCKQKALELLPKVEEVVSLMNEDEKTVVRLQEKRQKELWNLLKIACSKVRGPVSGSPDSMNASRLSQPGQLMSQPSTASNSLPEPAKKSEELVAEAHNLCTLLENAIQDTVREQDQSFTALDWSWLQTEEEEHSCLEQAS
Inhibitor of NF-kappa-B kinase alpha/beta, sequence (O15111 whole entry): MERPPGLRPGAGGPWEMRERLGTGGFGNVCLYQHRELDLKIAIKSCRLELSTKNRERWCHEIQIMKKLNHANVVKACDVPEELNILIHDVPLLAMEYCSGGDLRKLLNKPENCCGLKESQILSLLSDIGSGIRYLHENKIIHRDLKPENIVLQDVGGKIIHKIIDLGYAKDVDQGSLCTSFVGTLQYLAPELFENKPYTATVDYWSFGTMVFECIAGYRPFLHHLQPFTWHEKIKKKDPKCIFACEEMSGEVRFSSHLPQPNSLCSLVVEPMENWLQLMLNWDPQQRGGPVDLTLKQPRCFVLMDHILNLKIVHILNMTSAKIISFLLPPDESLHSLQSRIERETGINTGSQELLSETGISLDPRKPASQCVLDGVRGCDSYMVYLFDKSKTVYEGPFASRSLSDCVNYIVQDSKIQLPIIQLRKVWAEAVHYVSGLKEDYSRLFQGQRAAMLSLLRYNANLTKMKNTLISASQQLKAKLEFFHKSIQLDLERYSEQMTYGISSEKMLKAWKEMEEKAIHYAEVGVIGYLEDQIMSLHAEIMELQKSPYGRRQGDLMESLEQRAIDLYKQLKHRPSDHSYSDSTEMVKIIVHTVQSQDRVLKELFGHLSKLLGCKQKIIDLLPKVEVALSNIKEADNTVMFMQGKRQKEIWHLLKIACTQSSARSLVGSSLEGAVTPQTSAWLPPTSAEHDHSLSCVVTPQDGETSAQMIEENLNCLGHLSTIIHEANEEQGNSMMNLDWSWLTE
Serine/threonine-protein kinase PLK1, sequence (P53350 whole entry): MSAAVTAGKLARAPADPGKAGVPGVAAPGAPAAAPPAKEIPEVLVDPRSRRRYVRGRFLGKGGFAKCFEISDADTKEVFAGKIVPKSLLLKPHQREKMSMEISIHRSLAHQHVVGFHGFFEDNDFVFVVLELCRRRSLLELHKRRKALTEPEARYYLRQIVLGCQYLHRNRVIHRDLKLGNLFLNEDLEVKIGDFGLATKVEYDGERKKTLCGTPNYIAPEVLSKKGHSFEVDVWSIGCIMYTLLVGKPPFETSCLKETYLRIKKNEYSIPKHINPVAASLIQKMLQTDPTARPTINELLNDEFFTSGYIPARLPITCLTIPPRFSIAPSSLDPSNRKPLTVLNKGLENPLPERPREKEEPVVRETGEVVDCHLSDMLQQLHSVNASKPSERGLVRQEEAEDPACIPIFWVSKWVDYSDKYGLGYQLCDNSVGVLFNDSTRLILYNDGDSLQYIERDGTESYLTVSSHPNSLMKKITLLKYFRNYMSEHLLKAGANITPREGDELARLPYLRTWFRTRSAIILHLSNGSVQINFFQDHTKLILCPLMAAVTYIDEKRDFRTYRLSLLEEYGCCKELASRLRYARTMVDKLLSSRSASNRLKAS
Cytochrome P450 2C19, sequence (P33261 whole entry): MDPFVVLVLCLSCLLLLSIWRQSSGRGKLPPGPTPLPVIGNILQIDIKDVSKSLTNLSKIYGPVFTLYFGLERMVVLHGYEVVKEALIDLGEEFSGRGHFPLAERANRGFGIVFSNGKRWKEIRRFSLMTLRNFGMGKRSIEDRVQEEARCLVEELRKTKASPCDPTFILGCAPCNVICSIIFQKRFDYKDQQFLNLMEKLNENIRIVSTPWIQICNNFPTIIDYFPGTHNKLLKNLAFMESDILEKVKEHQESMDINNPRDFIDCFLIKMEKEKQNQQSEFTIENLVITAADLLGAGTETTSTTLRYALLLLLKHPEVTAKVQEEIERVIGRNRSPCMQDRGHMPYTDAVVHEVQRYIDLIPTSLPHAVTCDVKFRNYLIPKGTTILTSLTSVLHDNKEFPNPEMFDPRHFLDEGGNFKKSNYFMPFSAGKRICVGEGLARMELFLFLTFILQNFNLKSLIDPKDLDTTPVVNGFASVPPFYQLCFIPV
Cytochrome P450 3A4, sequence (P08684 whole entry): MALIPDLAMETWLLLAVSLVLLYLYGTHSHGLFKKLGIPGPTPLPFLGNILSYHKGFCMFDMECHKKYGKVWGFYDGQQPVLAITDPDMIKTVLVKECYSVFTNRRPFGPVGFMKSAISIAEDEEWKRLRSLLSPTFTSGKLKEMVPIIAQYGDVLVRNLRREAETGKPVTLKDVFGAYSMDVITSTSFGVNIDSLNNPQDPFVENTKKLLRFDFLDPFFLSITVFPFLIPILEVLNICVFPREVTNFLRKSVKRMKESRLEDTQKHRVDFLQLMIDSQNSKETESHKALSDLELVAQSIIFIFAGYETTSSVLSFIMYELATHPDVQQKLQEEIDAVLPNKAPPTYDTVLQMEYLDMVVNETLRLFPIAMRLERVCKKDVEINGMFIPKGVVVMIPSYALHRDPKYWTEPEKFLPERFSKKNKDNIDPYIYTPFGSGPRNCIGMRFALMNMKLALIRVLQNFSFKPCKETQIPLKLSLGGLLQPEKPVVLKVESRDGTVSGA

## CC(C)Oc1ccn(-c2ccc(F)cc2)c(=O)c1C(=O)Nc1ccc(Oc2ccnc(N)c2Cl)c(F)c1
[1]
  pIC50: 6.85
[2]
  pIC50: 8.49

## CCOc1ccn(-c2ccc(F)cc2)c(=O)c1C(=O)Nc1ccc(Oc2ccnc(N)c2Cl)c(F)c1 [BMS-777607]
[3]
  pIC50: 7.85
[4]
  inhibition in vivo at 50 mg/kg: 102%
[5]
  bioavailability: 100%
[6]
  Tmax: 1.7 h
[7]
  pIC50: < 5.70
[1]
  pIC50: 7.00
[8]
  Vd: 1.2 L/kg
[9]
  pIC50: 8.74
[10]
  inhibition in vivo at 6.25 mg/kg: 66%
[11]
  pIC50: 7.70
[12]
  bioavailability: 100%
[13]
  Vd: 0.2 L/kg
Mus musculus [14]
  Activity: Non-toxic
[15]
  pIC50: < 5.70
[16]
  fraction unbound: < 0.01
[17]
  pIC50: 6.80
[18]
  clearance: 12.1 mL/min/kg
[19]
  pIC50: < 6.30
[20]
  Vd: 1 L/kg
[21]
  pIC50: 8.37
[22]
  clearance: 0.82 mL/min/kg
[23]
  pIC50: 6.00
Mus musculus [24]
  Activity: Non-toxic
[25]
  pIC50: < 5.70
[26]
  Cmax: 4.5 µM
[27]
  pIC50: < 6.30
[28]
  pIC50: < 5.70
[29]
  pIC50: 6.26
NCI-N87
  pIC50: < 5.00
Aurora kinase B
  pIC50: 7.11
[30]
  Tmax: 0.5 h
[31]
  pIC50: 6.74
[32]
  AUC(0-t) at 24 h: 567 µM·h
[33]
  bioavailability: 100%
[34]
  pIC50: < 5.70
[35]
  solubility: 400 µg/mL (≈ 780 µM)
[36]
  Tmax: 2.3 h
[37]
  clearance: 4.4 mL/min/kg
Mus musculus [38]
  Activity: Non-toxic
[39]
  Cmax: 43.7 µM
[40]
  fraction unbound: < 0.01
[41]
  fraction unbound: < 0.01
[42]
  inhibition in vivo at 25 mg/kg: 95%
[43]
  pIC50: 6.72
[44]
  half-life: 4.5 h
[45]
  pIC50: 6.54
Rattus norvegicus
  Cmax: 8.7 µM
Mus musculus [46]
  Cmax: 17.6 µM
[47]
  pIC50: < 5.70
[48]
  half-life: 4.9 h
[49]
  half-life: 4.8 h
[2]
  pIC50: 8.41
NCI-H1993
  pIC50: 6.82
Ephrin type-A receptor 3
  pIC50: < 6.30
Canis familiaris
  Cmax: 29 µM
[50]
  AUC(0-t) at 24 h: 37 µM·h

## Nc1nccc(Oc2ccc(NC(=O)c3cccn(-c4ccc(F)cc4)c3=O)cc2F)c1Cl
Cytochrome P450 2C19
  pIC50: < 4.70
[1]
  pIC50: 7.24
[51]
  Activity: 0.012 nmol/min/mg
Cytochrome P450 2C9
  pIC50: 5.15
Cytochrome P450 1A2
  pIC50: < 4.70
Cytochrome P450 3A4
  pIC50: 5.40
[2]
  pIC50: 9.00
Cytochrome P450 2D6
  pIC50: < 4.70
